Test [1] has as its target Cyclin-dependent kinase 1/cyclin B1 (Homo sapiens, UniProt P06493). Kind of test: (§1) Inhibition of CDK1/cyclin B (unknown origin) in presence of [gamma-33P]-ATP […]. Type of test: protein-complex assay. Particulars: read-out: Ki(app).
The next test deals with CDK2/Cyclin A2 (Homo sapiens, UniProt P24941). The test is described as follows: (§2) Inhibition of CDK2/cyclin A (unknown origin) in presence of [gamma-33P]-ATP […]. Type of test: protein-complex assay. Particulars: read-out: Ki(app).
Test [2] deals with Cyclin-dependent kinase 7/ cyclin H (Homo sapiens, UniProt P50613). The test is described as follows: (§3) Inhibition of CDK7/cyclin H (unknown origin) in presence of [gamma-33P]-ATP […]. The class given is protein-complex assay. The following applies: read-out: Ki(app).
The test system of test [3] is MV4-11. Kind of test: Growth inhibition of human MV4-11 cells after 72 hrs by resazurin assay. Type of test: functional. Particulars: MV4-11, 72 h. The method, boiled down:
(§4)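 72 h antiproliferation assay, resazurin read-out for MV4-11 and MTT read-out for MDA-MB-453; values from at least two replicates.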
(The colour change of resazurin is a common sign of viable cells or microbes.)

A further test has as its system MDA-MB-453. Kind of test: Growth inhibition of human MDA-MB-453 cells after 72 hrs by MTT assay. Type of test: functional. Particulars: MDA-MB-453, 72 h. The essentials:
as §4
Background: Tetrazolium assays rely on reduction of a dye to a coloured formazan, in cell work by metabolically active cells.

Test [4] concerns MV4-11. Kind of test: Cell cycle arrest in human MV4-11 cells assessed as accumulation at sub-G1 phase at 0.04 uM after 24 hrs by propidium iodide staining based flow cytometry (reference value: 1.99%). Type of test: functional. (In general: In flow cytometry, cells or beads pass a laser one at a time.)
Test [5] concerns MV4-11. The test is described as follows: Cell cycle arrest in human MV4-11 cells assessed as accumulation at G1 phase at 0.04 uM after 24 hrs by propidium iodide staining based flow cytometry (reference value: 61.01%). The class given is functional.
In test [6] the test system is MV4-11. Kind of test: Cell cycle arrest in human MV4-11 cells assessed as accumulation at S phase at 0.04 uM after 24 hrs by propidium iodide staining based flow cytometry (reference value: 19.07%). The class given is functional.
In test [7] the test system is MV4-11. The test is described as follows: Cell cycle arrest in human MV4-11 cells assessed as accumulation at G2/M phase at 0.04 uM after 24 hrs by propidium iodide staining based flow cytometry (reference value: 17.94%). Type of test: functional.
The subject of test [8] is MV4-11. Kind of test: Cell cycle arrest in human MV4-11 cells assessed as accumulation at sub-G1 phase at 0.20 uM after 24 hrs by propidium iodide staining based flow cytometry (reference value: 1.99%). Type of test: functional.
Test [9] concerns MV4-11. The test is described as follows: Cell cycle arrest in human MV4-11 cells assessed as accumulation at G1 phase at 0.20 uM after 24 hrs by propidium iodide staining based flow cytometry (reference value: 61.01%). Type of test: functional.
The subject of test [10] is MV4-11. Kind of test: Cell cycle arrest in human MV4-11 cells assessed as accumulation at S phase at 0.20 uM after 24 hrs by propidium iodide staining based flow cytometry (reference value: 19.07%). The class given is functional.
Test [11] deals with MV4-11. The test is described as follows: Cell cycle arrest in human MV4-11 cells assessed as accumulation at G2/M phase at 0.20 uM after 24 hrs by propidium iodide staining based flow cytometry (reference value: 17.94%). The class given is functional.
Test [12] concerns MV4-11. Kind of test: Cell cycle arrest in human MV4-11 cells assessed as accumulation at sub-G1 phase at 0.40 uM after 24 hrs by propidium iodide staining based flow cytometry (reference value: 1.99%). The class given is functional.
Test [13] deals with MV4-11. The test is described as follows: Cell cycle arrest in human MV4-11 cells assessed as accumulation at G1 phase at 0.40 uM after 24 hrs by propidium iodide staining based flow cytometry (reference value: 61.01%). The class given is functional.
Test [14] has as its system MV4-11. Kind of test: Cell cycle arrest in human MV4-11 cells assessed as accumulation at S phase at 0.40 uM after 24 hrs by propidium iodide staining based flow cytometry (reference value: 19.07%). Type of test: functional.
Test [15] has as its system MV4-11. Kind of test: Cell cycle arrest in human MV4-11 cells assessed as accumulation at G2/M phase at 0.40 uM after 24 hrs by propidium iodide staining based flow cytometry (reference value: 17.94%). The class given is functional.
Test [16] concerns MV4-11. The test is described as follows: Cell cycle arrest in human MV4-11 cells assessed as accumulation at G1 phase after 24 hrs by propidium iodide staining based flow cytometry. The class given is functional.
For another test, the species on record is Homo sapiens. Kind of test: Inhibition of SGK (unknown origin) assessed as residual activity at 10 uM; values are per cent of control.
In test [17] the target is Dual specificity tyrosine-phosphorylation-regulated kinase 1B (Homo sapiens) (UniProt Q9Y463). Kind of test: Inhibition of DYRK1B (unknown origin) assessed as residual activity at 10 uM; values are per cent of control.
The target in test [18] is Serine/threonine-protein kinase pim-1 (Homo sapiens) (UniProt P11309). Kind of test: Inhibition of recombinant full-length human N-terminal GST-tagged Pim-1 expressed in Escherichia coli assessed as residual activity at 10 uM; values are per cent of control.
In test [19] the target is Dual specificity tyrosine-phosphorylation-regulated kinase 1A (Rattus norvegicus) (UniProt Q63470). The test is described as follows: Inhibition of recombinant rat N-terminal GST-tagged DYRK1A (1 to 499 amino acid residues) expressed in Escherichia coli assessed as residual activity at 10 uM; values are per cent of control.
In test [20] the target is MAP kinase-interacting serine/threonine-protein kinase 2 (Homo sapiens) (UniProt Q9HBH9). The test is described as follows: Inhibition of recombinant full-length human N-terminal His6-tagged Mnk2 expressed in baculovirus infected Sf21 insect cells assessed as residual activity at 10 uM; values are per cent of control.
Test [21] has as its target Death-associated protein kinase 1 (Homo sapiens) (UniProt P53355). The test is described as follows: Inhibition of recombinant human N-terminal GST-tagged DAPK1 (1 to 296 amino acid residues) expressed in baculovirus infected Sf21 cells assessed as residual activity at 10 uM; values are per cent of control.
For test [22], the target named is Receptor-type tyrosine-protein kinase FLT3 (Homo sapiens) (UniProt P36888). The test is described as follows: Inhibition of recombinant human N-terminal GST-tagged Flt3 (564 to end amino acid residues) expressed in baculovirus infected Sf21 insect cells assessed as residual activity at 10 uM; values are per cent of control.
The target in test [23] is Vascular endothelial growth factor receptor 3 (Homo sapiens) (UniProt P35916). The test is described as follows: Inhibition of recombinant human N-terminal GST-tagged Flt4 (800 to end amino acid residues) expressed in baculovirus infected Sf21 insect cells assessed as residual activity at 10 uM; values are per cent of control.
The target in test [24] is Fibroblast growth factor receptor 1 (Homo sapiens) (UniProt P11362). The test is described as follows: Inhibition of recombinant human N-terminal GST-tagged FGFR1 (456 to 765 amino acid residues) expressed in baculovirus infected Sf21 insect cells assessed as residual activity at 10 uM; values are per cent of control.
Test [25] deals with Homeodomain-interacting protein kinase 2 (Homo sapiens) (UniProt Q9H2X6). The test is described as follows: Inhibition of recombinant human N-terminal His6-tagged HIPK2 (165 to 564 amino acid residues) expressed in baculovirus infected Sf21 insect cells assessed as residual activity at 10 uM; values are per cent of control.
Test [26] addresses Cyclin-dependent kinase 1/cyclin B1 (Homo sapiens) (UniProt P06493+P14635). Described as §1. The class given is protein-complex assay.
The target in test [27] is Cyclin-dependent kinase 7/ cyclin H (Homo sapiens) (UniProt P51946+P50613). Described as §3. The class given is protein-complex assay.
The target of test [28] is Dual specificity tyrosine-phosphorylation-regulated kinase 1A (Rattus norvegicus) (UniProt Q63470). The test is described as follows: Inhibition of recombinant rat N-terminal GST-tagged DYRK1A (1 to 499 amino acid residues) expressed in Escherichia coli assessed as residual activity at 10 uM.
Test [29] addresses Homeodomain-interacting protein kinase 2 (Homo sapiens) (UniProt Q9H2X6). Kind of test: Inhibition of recombinant human N-terminal His6-tagged HIPK2 (165 to 564 amino acid residues) expressed in baculovirus infected Sf21 insect cells assessed as residual activity at 10 uM.
In test [30] the target is Dual specificity tyrosine-phosphorylation-regulated kinase 1B (Homo sapiens) (UniProt Q9Y463). The test is described as follows: Inhibition of DYRK1B (unknown origin) assessed as residual activity at 10 uM.
Test [31] deals with Cyclin-dependent kinase 4/cyclin D1 (Homo sapiens, UniProt P11802). The test is described as follows: Inhibition of CDK4/cyclin D1 (unknown origin) in presence of [gamma-33P]-ATP […]. Particulars: read-out: Ki(app). The class given is protein-complex assay.
For a further test, the target named is CDK6/cyclin D3 (Homo sapiens, UniProt Q00534). Kind of test: Inhibition of CDK6/cyclin D3 (unknown origin) in presence of [gamma-33P]-ATP […]. The class given is protein-complex assay. Particulars: read-out: Ki(app).
The next test addresses CDK9/cyclin T1 (Homo sapiens, UniProt P50750). Kind of test: Inhibition of CDK9/cyclin T1 (unknown origin) in presence of [gamma-33P]-ATP […]. The class given is protein-complex assay. Particulars: read-out: Ki(app).
Test [32] has as its target CDK2/Cyclin A2 (Homo sapiens) (UniProt P24941+P20248). The description is as §2. The class given is protein-complex assay.

The source made the active and inactive calls. The calls are words filed in the database; no cut-off is given here.

Homeodomain-interacting protein kinase 2 (Homo sapiens), sequence (Q9H2X6 whole entry, looked up, the tested form may be a part): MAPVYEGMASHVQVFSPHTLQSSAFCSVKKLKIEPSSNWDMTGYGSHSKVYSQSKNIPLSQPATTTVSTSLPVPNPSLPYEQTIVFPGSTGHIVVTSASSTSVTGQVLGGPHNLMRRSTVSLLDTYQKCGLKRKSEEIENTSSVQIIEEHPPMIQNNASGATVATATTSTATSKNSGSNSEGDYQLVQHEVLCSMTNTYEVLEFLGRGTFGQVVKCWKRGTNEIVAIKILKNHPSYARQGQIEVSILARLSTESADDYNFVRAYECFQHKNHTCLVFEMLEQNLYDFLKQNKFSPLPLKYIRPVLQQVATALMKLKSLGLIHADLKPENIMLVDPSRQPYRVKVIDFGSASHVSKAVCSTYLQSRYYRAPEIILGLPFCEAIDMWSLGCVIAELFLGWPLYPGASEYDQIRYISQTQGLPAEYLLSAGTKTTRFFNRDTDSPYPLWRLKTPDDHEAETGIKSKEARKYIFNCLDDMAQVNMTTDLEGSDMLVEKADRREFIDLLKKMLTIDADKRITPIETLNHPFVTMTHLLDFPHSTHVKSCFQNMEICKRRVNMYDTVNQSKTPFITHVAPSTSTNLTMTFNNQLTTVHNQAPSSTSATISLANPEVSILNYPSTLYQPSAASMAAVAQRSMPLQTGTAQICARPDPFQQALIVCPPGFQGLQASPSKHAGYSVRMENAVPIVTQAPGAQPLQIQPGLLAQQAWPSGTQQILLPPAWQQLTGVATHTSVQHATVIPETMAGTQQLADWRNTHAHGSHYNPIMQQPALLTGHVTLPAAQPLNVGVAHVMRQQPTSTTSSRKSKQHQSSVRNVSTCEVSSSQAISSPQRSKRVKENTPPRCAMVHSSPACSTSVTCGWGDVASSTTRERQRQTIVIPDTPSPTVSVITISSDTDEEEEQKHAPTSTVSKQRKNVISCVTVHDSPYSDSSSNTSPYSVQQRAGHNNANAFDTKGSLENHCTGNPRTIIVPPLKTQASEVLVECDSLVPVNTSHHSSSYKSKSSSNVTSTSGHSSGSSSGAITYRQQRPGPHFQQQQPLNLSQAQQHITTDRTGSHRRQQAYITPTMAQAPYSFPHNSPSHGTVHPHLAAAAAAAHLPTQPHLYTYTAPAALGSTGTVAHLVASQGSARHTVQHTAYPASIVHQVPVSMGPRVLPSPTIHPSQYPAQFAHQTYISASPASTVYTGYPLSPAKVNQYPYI
Dual specificity tyrosine-phosphorylation-regulated kinase 1B (Homo sapiens), sequence (Q9Y463 whole entry, looked up): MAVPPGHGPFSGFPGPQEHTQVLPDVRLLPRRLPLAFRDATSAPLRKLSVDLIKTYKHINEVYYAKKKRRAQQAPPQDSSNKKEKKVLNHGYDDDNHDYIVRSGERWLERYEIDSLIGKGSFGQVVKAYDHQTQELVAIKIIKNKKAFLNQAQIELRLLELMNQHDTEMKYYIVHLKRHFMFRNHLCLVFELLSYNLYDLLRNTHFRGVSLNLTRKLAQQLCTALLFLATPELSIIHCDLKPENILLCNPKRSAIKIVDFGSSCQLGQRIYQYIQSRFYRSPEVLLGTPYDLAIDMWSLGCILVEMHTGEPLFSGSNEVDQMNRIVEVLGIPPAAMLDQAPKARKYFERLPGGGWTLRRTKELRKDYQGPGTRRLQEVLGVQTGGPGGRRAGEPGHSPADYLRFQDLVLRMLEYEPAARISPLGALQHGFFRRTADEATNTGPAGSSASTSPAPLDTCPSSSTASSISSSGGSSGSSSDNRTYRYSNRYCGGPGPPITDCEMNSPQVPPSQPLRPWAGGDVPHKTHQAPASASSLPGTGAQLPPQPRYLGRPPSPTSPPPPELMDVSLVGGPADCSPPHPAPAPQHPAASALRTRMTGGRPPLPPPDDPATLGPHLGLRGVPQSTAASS
Cyclin-dependent kinase 1/cyclin B1 (Homo sapiens), sequence (P06493 whole entry, looked up): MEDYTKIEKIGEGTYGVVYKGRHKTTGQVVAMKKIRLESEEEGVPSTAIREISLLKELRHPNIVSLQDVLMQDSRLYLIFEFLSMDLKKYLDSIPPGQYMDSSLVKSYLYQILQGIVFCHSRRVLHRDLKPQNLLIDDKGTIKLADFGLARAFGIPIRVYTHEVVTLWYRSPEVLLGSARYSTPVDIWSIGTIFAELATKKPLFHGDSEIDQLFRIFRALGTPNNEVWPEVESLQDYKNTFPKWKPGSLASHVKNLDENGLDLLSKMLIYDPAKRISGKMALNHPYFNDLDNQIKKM
Cyclin-dependent kinase 1/cyclin B1 (Homo sapiens), sequence (P14635 whole entry, looked up): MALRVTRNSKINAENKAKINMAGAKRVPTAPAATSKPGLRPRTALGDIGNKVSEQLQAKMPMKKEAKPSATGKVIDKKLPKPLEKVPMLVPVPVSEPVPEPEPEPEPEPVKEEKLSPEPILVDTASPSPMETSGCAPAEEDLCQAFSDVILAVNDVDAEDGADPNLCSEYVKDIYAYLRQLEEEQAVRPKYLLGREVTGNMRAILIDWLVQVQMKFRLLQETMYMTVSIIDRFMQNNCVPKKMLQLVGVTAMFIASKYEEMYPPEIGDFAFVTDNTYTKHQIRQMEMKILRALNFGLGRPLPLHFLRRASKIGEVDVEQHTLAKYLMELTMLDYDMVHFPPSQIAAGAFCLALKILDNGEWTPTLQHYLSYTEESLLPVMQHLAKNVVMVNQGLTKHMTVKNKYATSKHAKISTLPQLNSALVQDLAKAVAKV
Cyclin-dependent kinase 1/cyclin B1, sequence (P06493 whole entry): as the sequence (P06493 whole entry, looked up) above
Cyclin-dependent kinase 1/cyclin B1, sequence (P14635 whole entry, further chain): as the sequence (P14635 whole entry, looked up) above
CDK9/cyclin T1, sequence (O60563 whole entry): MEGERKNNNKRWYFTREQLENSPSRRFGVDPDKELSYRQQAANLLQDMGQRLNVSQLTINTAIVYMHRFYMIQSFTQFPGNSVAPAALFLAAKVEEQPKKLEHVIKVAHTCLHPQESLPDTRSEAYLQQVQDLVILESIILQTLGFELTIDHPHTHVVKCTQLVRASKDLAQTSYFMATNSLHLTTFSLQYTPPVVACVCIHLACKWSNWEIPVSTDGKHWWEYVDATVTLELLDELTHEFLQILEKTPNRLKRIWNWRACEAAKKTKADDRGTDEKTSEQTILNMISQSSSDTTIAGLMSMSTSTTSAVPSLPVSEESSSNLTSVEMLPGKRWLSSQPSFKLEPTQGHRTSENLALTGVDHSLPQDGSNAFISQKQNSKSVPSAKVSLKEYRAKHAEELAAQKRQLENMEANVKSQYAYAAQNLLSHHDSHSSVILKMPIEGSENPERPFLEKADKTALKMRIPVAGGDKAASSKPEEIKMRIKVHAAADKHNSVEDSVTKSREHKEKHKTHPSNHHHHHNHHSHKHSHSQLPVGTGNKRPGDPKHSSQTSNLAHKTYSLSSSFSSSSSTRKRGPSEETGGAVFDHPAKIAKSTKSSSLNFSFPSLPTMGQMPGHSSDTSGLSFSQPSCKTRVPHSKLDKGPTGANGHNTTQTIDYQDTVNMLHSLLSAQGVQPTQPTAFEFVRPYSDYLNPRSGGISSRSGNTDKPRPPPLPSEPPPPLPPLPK
CDK9/cyclin T1, sequence (P50750 whole entry): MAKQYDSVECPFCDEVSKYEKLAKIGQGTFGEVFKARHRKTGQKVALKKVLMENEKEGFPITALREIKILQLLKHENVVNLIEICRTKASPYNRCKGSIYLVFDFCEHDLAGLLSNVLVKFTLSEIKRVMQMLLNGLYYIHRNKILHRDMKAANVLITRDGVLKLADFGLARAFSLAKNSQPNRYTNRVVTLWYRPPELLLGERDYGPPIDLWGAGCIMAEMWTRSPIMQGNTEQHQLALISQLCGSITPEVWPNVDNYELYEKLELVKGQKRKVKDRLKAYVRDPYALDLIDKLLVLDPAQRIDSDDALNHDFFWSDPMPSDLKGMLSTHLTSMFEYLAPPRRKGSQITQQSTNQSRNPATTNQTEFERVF
Cyclin-dependent kinase 7/ cyclin H, sequence (P51946 whole entry): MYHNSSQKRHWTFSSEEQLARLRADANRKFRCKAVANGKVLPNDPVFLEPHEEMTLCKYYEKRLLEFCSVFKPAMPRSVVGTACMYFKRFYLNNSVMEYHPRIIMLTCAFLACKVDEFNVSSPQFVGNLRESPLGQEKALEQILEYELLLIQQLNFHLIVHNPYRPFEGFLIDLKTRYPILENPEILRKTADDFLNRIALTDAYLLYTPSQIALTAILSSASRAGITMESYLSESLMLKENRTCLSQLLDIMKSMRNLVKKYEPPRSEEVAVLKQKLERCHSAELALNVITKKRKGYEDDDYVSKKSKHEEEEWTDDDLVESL
Cyclin-dependent kinase 7/ cyclin H, sequence (P50613 whole entry): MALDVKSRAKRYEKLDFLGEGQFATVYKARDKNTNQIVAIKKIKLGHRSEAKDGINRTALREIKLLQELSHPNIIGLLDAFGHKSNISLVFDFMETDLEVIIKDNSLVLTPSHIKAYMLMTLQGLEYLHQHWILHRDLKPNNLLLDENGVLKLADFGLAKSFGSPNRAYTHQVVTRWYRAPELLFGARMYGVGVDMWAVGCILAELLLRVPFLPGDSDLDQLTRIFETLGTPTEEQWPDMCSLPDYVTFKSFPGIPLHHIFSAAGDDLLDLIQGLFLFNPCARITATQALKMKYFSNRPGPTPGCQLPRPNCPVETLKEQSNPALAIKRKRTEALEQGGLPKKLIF
Serine/threonine-protein kinase pim-1 (Homo sapiens), sequence (P11309 whole entry, looked up, the tested form may be a part): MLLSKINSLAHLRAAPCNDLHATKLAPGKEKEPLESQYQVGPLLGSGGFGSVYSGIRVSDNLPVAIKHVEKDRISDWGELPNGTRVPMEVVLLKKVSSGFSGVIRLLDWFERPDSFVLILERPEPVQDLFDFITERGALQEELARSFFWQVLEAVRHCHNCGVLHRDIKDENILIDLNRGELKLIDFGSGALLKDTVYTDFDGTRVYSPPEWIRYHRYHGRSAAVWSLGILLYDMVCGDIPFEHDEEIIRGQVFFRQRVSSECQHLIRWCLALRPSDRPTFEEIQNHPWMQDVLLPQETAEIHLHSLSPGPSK

For orientation: GI50 means the concentration giving 50% growth inhibition. The low end stands for more potent growth inhibition, the high end for less potent growth inhibition. By residual activity is commonly meant the signal under treatment as a percentage of the control signal. On to `Cc1nc(NC2CCCC2)sc1-c1ccnc(Nc2ccc(N3CCNCC3)cn2)n1`, for which the Ki is over 5000 nM in test [1], over 5000 nM on CDK2/Cyclin A2 and 1110 nM in test [2]. Besides, the GI50 amounted to 23 nM with MV4-11 [3] and 70 nM in the test on MDA-MB-453. The Activity in the test with MV4-11 [4] came out at 6.3%; in the test on MV4-11 [5] it was 64.05%; in the test on MV4-11 [6], 17.01%; in the test on MV4-11 [7], 12.73%; in the test with MV4-11 [8], 4.23%; with MV4-11 [9], 72.09%. In addition, the Activity is 13.52% with MV4-11 [10]; 9.96% with MV4-11 [11]; 4.01% with MV4-11 [12]; 85 - 85.24% in the test on MV4-11 [13]; 5.9% with MV4-11 [14]; 4.7% in the test with MV4-11 [15]. In the test on MV4-11 [16], the Activity result was “Dose-dependent effect”. Moreover, the residual activity (in the test filed under Homo sapiens; in [17]; in [18]; in [19]; in [20]; in test [21]) was under 10% throughout. Also, the residual activity in [22], in test [23], in test [24] and in test [25] was under 10% each time.

Take `Cc1nc(NC2CCCC2)sc1-c1nc(Nc2ccc(N3CCC(N(C)C)CC3)cn2)ncc1F`: the “Ki(app)” value in [26] and in [27] was “inactive” in each case. Moreover, the values for the GI50 in the test on MV4-11 [3] and with MDA-MB-453 were 454 nM and 356 nM, respectively. Also, the inhibition entry in test [28], in [29] and in test [30] was “Active” throughout.

On to `Cc1nc(NC2CCCC2)sc1-c1nc(Nc2ccc(N3CCN(C)CC3)cn2)ncc1F`, for which the Ki in test [31] amounted to 1 nM; at CDK6/cyclin D3 it was 3 nM; in test [1] it was 2330 nM; at CDK2/Cyclin A2 it was 103 nM; in test [2] it was 2020 nM; on CDK9/cyclin T1 it was 505 nM. The GI50 in the test with MV4-11 [3] came to 73 nM; in the test on MDA-MB-453, 202 nM. In addition, the residual activity (in the test filed under Homo sapiens; in test [17]; in test [18]; in test [19]; in test [20]; in test [21]) was under 10% in each case. Besides, the residual activity in [22], in test [23], in test [24] and in [25] was under 10% throughout.

For the molecule `Cc1nc(Nc2ccccc2)sc1-c1ccnc(Nc2ccc(N3CCN(C)CC3)cn2)n1`, the “Ki(app)” value in test [26], in test [32] and in test [27] was “inactive” in each case. In addition, at CDK9/cyclin T1, the Ki was over 5000 nM. The concentration for 50% growth inhibition (GI50) in the test on MV4-11 [3] amounted to 508 nM; in the test on MDA-MB-453 it was 494 nM.

(Values after ChEMBL document CHEMBL4004830 (J Med Chem, 2017).)
